For 6 molecules, inhibition and EC50 results are on record in ChEMBL document CHEMBL1150836, “Bioactive constituents of the roots of Cynanchum atratum” (2001).

The structures appear in SMILES notation. ≈ marks a conversion by molar mass, not a printed value.

Test [1] deals with N9. The test can be described thus: Antiinflammatory activity in LPS/IFN-gamma-stimulated mouse N9 cells assessed as inhibition of TNFalpha formation at 10 uM pretreated 1 hr before LPS/IFNgamma challenge measured after 24 hrs by enzyme immunoassay.
The test system of test [2] is RAW264.7. The test is described as follows: Antiinflammatory activity in LPS-stimulated mouse RAW264.7 cells assessed as inhibition of TNFalpha formation at 10 uM pretreated 1 hr before LPS challenge measured after 24 hrs by enzyme immunoassay. The class given is functional. The method, boiled down: (§1)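 RAW 264.7 cells, 2 × 10⁵ per well in DMEM with 5% FCS and penicillin/streptomycin, adhered overnight. Pretreated 1 h at 37 °C with drug (0.5% DMSO vehicle; dexamethasone reference), then LPS (E. coli 0111:B4) 1 μg/mL for 24 h. TNF-α in the collected medium, stored at −70 °C, quantified by EIA kit.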

Test [3] deals with N9. The test is described as follows: Antiinflammatory activity in LPS/IFN-gamma-stimulated mouse N9 cells assessed as inhibition of TNFalpha formation at 30 uM pretreated 1 hr before LPS/IFNgamma challenge measured after 24 hrs by enzyme immunoassay.
Test [4] deals with RAW264.7. The test is described as follows: Antiinflammatory activity in LPS-stimulated mouse RAW264.7 cells assessed as inhibition of TNFalpha formation at 30 uM pretreated 1 hr before LPS challenge measured after 24 hrs by enzyme immunoassay. It counts as functional. The gist of the method:
as §1

Test [5] in a line: Cytotoxicity against mouse 212 cells after 6 days by MTT assay. It counts as functional. Particulars: 144 h, read-out: ED50 (the source's name). The method, boiled down: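 Ha-ras-transformed NIH/3T3 line (212), kept in MEM alpha with 10% calf serum and antibiotics. Assay medium had 10 mM HEPES pH 7.3. (1–3) × 10³ cells seeded, attached 6 h, then exposed to a range of drug concentrations for 6 days at 37 °C. MTT 4 h, DMSO solubilisation, A550.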
A general note: Formazan colour is commonly taken as a measure of viable cells.

A short description of test [6]: Cytotoxicity against human PLC/PRF/5 cells after 6 days by MTT assay. The class given is functional. The settings on record: PLC-PRF-5, 144 h, read-out: ED50 (the source's name). The gist of the method: (§2)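 Cells grown in DMEM with 10% FBS, 2 mM glutamine and penicillin/streptomycin. (1–3) × 10³ cells seeded per well, attached 6 h, then given fresh medium with 10 mM HEPES pH 7.3 and a range of drug concentrations at 37 °C, CO₂, for 6 days. MTT (1 mg/mL in PBS) added for 4 h, formazan dissolved in DMSO, absorbance read at 550 nm.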

The next test concerns T-24. The test is described as follows: Cytotoxicity against human T24 cells after 6 days by MTT assay. The class given is functional. The settings on record: T-24, 144 h, read-out: ED50 (the source's name). The method, boiled down: as §2
For the next test, the system named is HT-3. The test can be described thus: Cytotoxicity against human HT3 cells after 6 days by MTT assay. The class given is functional. Particulars: HT-3, 144 h, read-out: ED50 (the source's name). The method, boiled down:
as §2

For another test, the system named is Ca-Ski. The test can be described thus: Cytotoxicity against human CaSki cells after 6 days by MTT assay. It counts as functional. Particulars: 144 h, read-out: ED50 (the source's name). The method, boiled down: as §2
The next test has as its system SiHa. The test can be described thus: Cytotoxicity against human SiHa cells after 6 days by MTT assay. The class given is functional. The settings on record: 144 h, read-out: ED50 (the source's name). The method, boiled down: as §2

As a reminder, the inhibition is the relative decrease from the control value, in per cent. Regarding `CO[C@@H]1[C@@H](O)[C@H](O[C@H]2CC[C@@]3(C)C(=CC[C@@H]4C(=O)O[C@@H]5CO[C@]6(C)OC=C(CC[C@@H]43)[C@H]56)C2)O[C@H](C)[C@H]1O`, the inhibition at 10 µM in the test on N9 [1] amounted to 3.2%; in the test on RAW264.7 [2], 29.5%.
For `CC(=O)c1ccc(O)c(O)c1`, the figures for the inhibition at 30 µM with N9 [3] and in the test on RAW264.7 [4] were -21.5% and -29.2%, respectively.
Consider `C[C@@H]1C[C@H]2[C@@H]3CCC4=CC(=O)C=C[C@]4(C)[C@@]3(F)[C@@H](O)C[C@]2(C)[C@@]1(O)C(=O)CO` [DEXAMETHASONE], for which the inhibition at 10 µM in the test with N9 [1] amounted to 82%; with RAW264.7 [2], 49.9%.
Take `CO[C@@H]1[C@@H](O)[C@H](O[C@H]2CC[C@@]3(C)C(=CC[C@@H]4C(=O)O[C@@H]5CO[C@]6(C)OC=C(CC[C@@H]43)[C@H]56)C2)O[C@H](C)[C@H]1O[C@H]1C[C@H](OC)[C@@H](O[C@H]2C[C@H](OC)[C@H](O)[C@@H](C)O2)[C@H](C)O1`: the inhibition at 30 µM was found to be 30.9% with N9 [3] and 33.7% in the test with RAW264.7 [4]. For the same molecule, the EC50 in test [5] came out at 0.96 µg/mL (≈ 1.19 µM).
As for `CO[C@@H]1[C@@H](O)[C@H](O[C@H]2CC[C@@]3(C)C(=CC[C@@H]4C(=O)O[C@@H]5CO[C@]6(C)OC(=O)/C(=C/C[C@@H]43)[C@H]56)C2)O[C@H](C)[C@H]1O[C@H]1C[C@H](OC)[C@@H](O[C@H]2C[C@H](OC)[C@H](O)[C@@H](C)O2)[C@H](C)O1` [ATRATOGLAUCOSIDE B], the EC50 (in test [6]; with T-24; in test [5]; in the test on HT-3; with Ca-Ski; in the test with SiHa) was greater than 4 µg/mL each time.
With `COc1cc(C(C)=O)ccc1O` [APOCYNIN], the values for the inhibition at 30 µM with N9 [3] and in the test on RAW264.7 [4] were -22.6% and -19.8%, respectively.
